The test system of experiment [1] is Escherichia coli. As to the kind of experiment: Antimicrobial activity against Escherichia coli TA531 harboring 23S rRNA A2058G mutant after 15 hrs. The conditions noted are these: TA531, 15 h. It counts as functional. In outline:
(§1)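 E. coli TA531 lacking chromosomal rrn alleles and carrying plasmid-borne wild-type, A2058G or U2609C 23S rRNA. Grown overnight in LB with 100 μg/ml ampicillin, diluted and regrown. MIC was the lowest concentration arresting culture growth.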

In experiment [2] the test system is Escherichia coli. As to the kind of experiment: Antimicrobial activity against chromosomal rrn allele deficient-Escherichia coli TA531 after 15 hrs. The conditions noted are these: TA531, 15 h. The class given is functional. In outline:
as §1

The subject of experiment [3] is Escherichia coli. As to the kind of experiment: Antimicrobial activity against Escherichia coli TA531 harboring 23S rRNA U2609C mutant after 15 hrs. It counts as functional. The conditions noted are these: TA531, 15 h. In outline:
as §1

Experiment [4] deals with T1, Bacterial 70S ribosome (Bacteria) (UniProt P0A7V0+P60723+P0AG67+P0A7R5+P0A7R9+P0A7S3+P0A7S9+P0AG59+P0ADZ4+P0A7T3+P0AG63+P0A7T7+P0A7U3+P0A7U7+P68679+P0A7V3+P0A7V8+P0A7W1+P02358+P02359+P0A7W7+P0A7X3+P0A7J3+P0A7J7+P0AA10+P0ADY3+P02413+P0ADY7+P0AG44+P0C018+P0A7K6+P0A7L0+P0A7L3+P0AG48+P61175+P0ADZ0+P60624+P68919+P0A7L8+P0A7M2+P0A7M6+P60422+P0AG51+P0A7N1+P0A7M9+P0A7N4+P0A7N9+P0A7P5+P0A7Q1+Q2EEQ2+P0A7Q6+P60438+P62399+P0AG55+P0A7K2). As to the kind of experiment: Inhibition of poly(A)-dependent synthesis of poly(Lys) using Escherichia coli K-12 70S ribosome at 20 uM after 1 hr by liquid scintillation counting. In outline: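 Poly(A)-programmed tight-coupled 70S ribosomes (0.5 μM) were preincubated 10 min at 37°C with antibiotic in buffer A. The mix held [3H]lysine (3 nmol, 500 dpm/pmol), bulk E. coli tRNA, 3 mM ATP, 1.5 mM GTP, 5 mM acetyl phosphate and S-100 fraction. Incubated 1 h at 37°C, followed by hot TCA (with 0.25% sodium wolframate) precipitation onto glass fiber filters and scintillation counting.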

The target in experiment [5] is Bacterial 70S ribosome. As to the kind of experiment: Displacement of [14C]-erythromycin from Escherichia coli K-12 70S ribosome after 10 mins by competitive binding assay. The gist of the method:
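Tight-coupled 70S ribosomes (0.20 μM final) in buffer A (20 mM HEPES-KOH pH 7.6, 4.5 mM Mg acetate, 150 mM NH4 acetate, polyamines). [14C]-erythromycin held constant at 0.6 μM (150 dpm/pmol) with increasing unlabeled competitor, 10 min at 37°C. Mixture was diluted in cold buffer and filtered through cellulose nitrate, which was washed twice and counted. KD was derived from a competition binding equation.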

Experiment [6] deals with Escherichia coli K-12. As to the kind of experiment: Binding affinity to Escherichia coli K-12 Pi complex of 70S ribosome Pi complex U2609C mutant assessed as blockade of tylosin-induced inhibition of AcPhe-puromycin synthesis at 10 uM after 2 mins by liquid scintillation counting. The gist of the method: (§2)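 Pi complexes were formed on ribosomes carrying the A2058G or U2609C mutation (Ac[3H]Phe-tRNA at the P-site of MF-mRNA-programmed 70S; buffer A). Complexes were pre-exposed to antibiotic (final 10 μM) at 37°C for 2 min, then tylosin was added (final 5 μM). They were then reacted with 1 mM puromycin at 37°C for 2 min to measure AcPhe-puromycin formation.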

Experiment [7] deals with Nucleic Acid. As to the kind of experiment: Binding affinity to Escherichia coli K-12 70S ribosome 23S rRNA assessed as protection against CMCT-induced modification of 23S rRNA […] by primer extension analysis. It counts as nucleic-acid assay.
Experiment [8] concerns Escherichia coli K-12. As to the kind of experiment: Binding affinity to Escherichia coli K-12 70S ribosome Pi complex assessed as inhibition of AcPhe-puromycin synthesis at 10 uM after 2 mins by liquid scintillation counting. The gist of the method:
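Pi complex: Ac[3H]Phe-tRNA bound at the P-site of MF-mRNA-programmed 70S ribosomes (0.3 μM ribosomes, 2.0 μM mRNA, 0.5 μM tRNA; buffer A, pH 7.6, 4.5 mM Mg2+; 37°C 15 min), free of unbound donor. Reacted with 1 mM puromycin at 37°C for 2 min, with or without 10 μM antibiotic. Duplicates.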

Experiment [9] deals with Nucleic Acid. As to the kind of experiment: Binding affinity to Escherichia coli K-12 70S ribosome 23S rRNA assessed as protection against DMS-induced modification of 23S rRNA […] by primer extension analysis. The class given is nucleic-acid assay.
For experiment [10], the target named is T1, Bacterial 70S ribosome (Bacteria). As to the kind of experiment: Inhibition of poly(U)-dependent synthesis of poly(Phe) using Escherichia coli K-12 70S ribosome at 20 uM after 30 mins by liquid scintillation counting.
Experiment [11] concerns Nucleic Acid. As to the kind of experiment: Binding affinity to Escherichia coli K-12 70S ribosome 23S rRNA assessed as enhancement of DMS-induced modification of 23S rRNA domain II at nucleotides A752 by primer extension analysis. The class given is nucleic-acid assay. In outline: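 70S ribosomes (50 pmol) activated 5 min at 37°C in 20 mM HEPES/KOH pH 7.8, 20 mM MgCl2, 300 mM KCl. Antibiotic added in the same buffer for 10 min at 37°C, then cooled on ice. DMS modification followed, then SDS/EDTA buffer, phenol/chloroform extraction and ethanol precipitation of rRNA. Repeated up to four times.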

Experiment [12] deals with Nucleic Acid. As to the kind of experiment: Binding affinity to Escherichia coli K-12 70S ribosome 23S rRNA U2609C mutant assessed as protection against DMS-induced modification of 23S rRNA domain V at nucleotides A2058 and A2059 by primer extension analysis.
For experiment [13], the system named is Escherichia coli K-12. As to the kind of experiment: Binding affinity to Escherichia coli K-12 Pi complex of 70S ribosome Pi complex A2058G mutant assessed as blockade of tylosin-induced inhibition of AcPhe-puromycin synthesis at 10 uM after 2 mins by liquid scintillation counting. In outline:
as §2

Experiment [14] deals with T1, Bacterial 70S ribosome (Bacteria). As to the kind of experiment: Inhibition of Escherichia coli K-12 70S ribosome dependent elongation factor G-dependent translocation.
Experiment [15] has as its system Escherichia coli K-12. As to the kind of experiment: Inhibition of poly(U)-dependent synthesis of poly(Phe) using Escherichia coli K-12 70S ribosome U2609C mutant at 50 uM after 1 hr by liquid scintillation counting.
The subject of experiment [16] is Escherichia coli K-12. As to the kind of experiment: Inhibition of poly(U)-dependent synthesis of poly(Phe) using Escherichia coli K-12 70S ribosome A2058 mutant at 50 uM after 1 hr by liquid scintillation counting.
Experiment [17] concerns Escherichia coli K-12. As to the kind of experiment: Binding affinity to Escherichia coli K-12 70S ribosome Pi complex assessed as dissociation rate constant at 2 uM.
Experiment [18] has as its system Nucleic Acid. As to the kind of experiment: Binding affinity to Escherichia coli K-12 70S ribosome 23S rRNA A2062 mutant assessed as enhancement of DMS-induced modification of 23S rRNA domain V at nucleotides A2062 by primer extension analysis. The class given is nucleic-acid assay.
Experiment [19] concerns the target T1, Bacterial 70S ribosome (Bacteria). As to the kind of experiment: Inhibition of tRNA binding to Escherichia coli K-12 70S ribosome.
Experiment [20] has as its system Nucleic Acid. As to the kind of experiment: Binding affinity to Escherichia coli K-12 70S ribosome 23S rRNA A2062 mutant assessed as protection against DMS-induced modification of 23S rRNA domain II at nucleotides A752 and by primer extension analysis. It counts as nucleic-acid assay.
Experiment [21] concerns the target T1, Bacterial 70S ribosome (Bacteria). As to the kind of experiment: Inhibition of Ptase activity of Escherichia coli K-12 70S ribosome.
Experiment [22] concerns Escherichia coli K-12. As to the kind of experiment: Binding affinity to Escherichia coli K-12 70S ribosome Pi complex assessed as inhibition of AcPhe-puromycin synthesis at 5 uM after 2 mins by liquid scintillation counting.

Converted amounts (≈) assume the structure as drawn. The source made the active and inactive calls. The calls are words filed in the database; no cut-off is given here.

As for `CC[C@H]1OC(=O)[C@H](C)C(=O)[C@H](C)[C@@H](O[C@@H]2O[C@H](C)C[C@H](N(C)C)[C@H]2O)[C@](C)(OC)C[C@@H](C)C(=O)[C@H](C)[C@H]2N(CCCCn3cnc(-c4cccnc4)c3)C(=O)O[C@]12C` [TELITHROMYCIN], the MIC in experiment [1] is over 150 mg/L; in experiment [2], 16 mg/L (≈ 19.7 µM); in experiment [3] it was 64 mg/L (≈ 78.8 µM).

As for `CC[C@H]1OC(=O)[C@H](C)[C@@H](O[C@H]2C[C@@](C)(OC)[C@@H](O)[C@H](C)O2)[C@H](C)[C@@H](O[C@@H]2O[C@H](C)C[C@H](N(C)C)[C@H]2O)[C@](C)(O)C[C@@H](C)C(=O)[C@H](C)[C@@H](O)[C@]1(C)O` [ERYTHROMYCIN], in experiment [4], the inhibition entry is “Active”. Further, the MIC in [1] is over 500 mg/L; in experiment [2], 128 mg/L (≈ 174 µM); in [3], 128 mg/L (≈ 174 µM). In [5], this molecule returned a Kd of 0.015 µM. Further, the result in experiment [6], in experiment [11] and in experiment [12] was Active. The outcome in experiment [7], in experiment [8] and in experiment [9] was inactive. For the same molecule, the inhibition result in [10] was “inactive”.

Take `C[C@H]1C(=O)O[C@H](CCNC(=O)Cc2cccc(-c3ccco3)c2)[C@@]2(C)OC(=O)N[C@@H]2[C@@H](C)C(=O)[C@H](C)C[C@@](C)(O)[C@H](O[C@@H]2O[C@H](C)C[C@H](N(C)C)C2O)[C@@H](C)C1=O` (stereo partly specified) [KOSAN-1325]: the outcome in experiment [13], in experiment [6], in experiment [7], in [9], in [18] and in [12] was Active. Moreover, in experiment [20], the outcome was Active. In addition, the inhibition result in experiment [14], in [16], in experiment [8], in [10], in [19] and in [21] was “inactive” in each case. Further, the inhibition result in experiment [4] and in [15] was “Active” in each case. In addition, the MIC is over 250 mg/L in experiment [1], 8 mg/L (≈ 10 µM) in experiment [2] and 8 mg/L (≈ 10 µM) in experiment [3]. For the same molecule, in [5], the affinity, expressed as Kd, was 0.0075 µM. In addition, the Kdiss in [17] stood at 5e-05 s⁻¹.

On to `CC[C@H]1OC(=O)C[C@@H](O)[C@H](C)[C@@H](O[C@@H]2O[C@H](C)[C@@H](O[C@H]3C[C@@](C)(O)[C@@H](O)[C@H](C)O3)[C@H](N(C)C)[C@H]2O)[C@@H](CC=O)C[C@@H](C)C(=O)/C=C/C(C)=C/[C@@H]1CO[C@@H]1O[C@H](C)[C@@H](O)[C@@H](OC)[C@H]1OC`, for which the result in [22] was Active.

The record behind these values is ChEMBL document CHEMBL1687727, “Distinct mode of interaction of a novel ketolide antibiotic that displays enhanced antimicrobial activity” (Antimicrob Agents Chemother, 2009).
